Data: ChEMBL document CHEMBL4020823, “Highly Selective, Potent, and Oral mTOR Inhibitor for Treatment of Cancer as Autophagy Inducer” (J Med Chem, 2018)
Calls of active or inactive are those of the source. The calls are words filed in the database; no cut-off is given here.

What was measured:
Homo sapiens [1] = species on record: Homo sapiens; test: Inhibition of mTORC1 in human MDA-MB-231 cells assessed as reduction in S6 phosphorylation at Ser 240/244 residues at 0.25 to 0.5 uM by Western blot analysis; type: cell-based
Summary of the method: (§1)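 Cells treated with the indicated concentrations, then whole-cell lysates immunoblotted. mTORC1 activity read as S6 and 4E-BP1 phosphorylation; mTORC2 activity read as AKT Ser473 phosphorylation. Blocking in 5% skim milk, primary antibodies at 4 °C overnight, peroxidase-conjugated secondary, ECL detection.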

T47D = test: Antitumor activity against human T47D cells xenografted in BALB/c nude mouse assessed as decrease in tumor growth at 15 mg/kg, po administered via gavage after 3 weeks relative to control; type: functional; conditions: 504 h, read-out: TGI
[2] = AUC (0 to infinity) in Sprague-Dawley rat at 20 mg/kg, iv administered as single dose by HPLC analysis; type: ADME, organism-based; set-up: dose 20 mg/kg, time infinity, route intravenous; conditions: in vivo
Summary of the method: (§2)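 Rats fasted overnight, then given one 20 mg/kg dose either iv or po. Blood was collected and centrifuged at once to obtain plasma. Plasma drug levels were measured by HPLC, and PK parameters were derived from the concentration-time data.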

[3] = Clearance in Sprague-Dawley rat at 20 mg/kg, iv administered as single dose by HPLC analysis; type: ADME, organism-based; conditions: in vivo; summary of the method: as §2
Homo sapiens [4] = species on record: Homo sapiens; test: Inhibition of mTORC1 in human SiHa cells assessed as reduction in 4E-BP1 phosphorylation at Ser65 residues at 0.25 to 0.5 uM by Western blot analysis; type: cell-based; summary of the method: as §1
Homo sapiens [5] = species on record: Homo sapiens; test: Inhibition of mTORC1 in human MDA-MB-231 cells assessed as reduction in 4E-BP1 phosphorylation at Thr37/46 residues at 0.25 to 0.5 uM by Western blot analysis; type: cell-based; summary of the method: as §1
Homo sapiens [6] = species on record: Homo sapiens; test: Inhibition of mTORC2 in human MDA-MB-231 cells assessed as reduction in AKT phosphorylation at Ser473 residues at 0.25 to 0.5 uM by Western blot analysis; type: cell-based
Summary of the method: (§3)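 Cells exposed to a range of compound concentrations; whole-cell lysates immunoblotted for phospho-AKT (Ser473) as the mTORC2 readout, alongside S6 and 4E-BP1 phosphorylation for mTORC1. Membranes blocked in 5% skim milk, primary antibodies overnight at 4 °C, peroxidase-conjugated anti-mouse or anti-rabbit IgG secondary, ECL detection. Rapamycin as comparator.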

[7] = Protein binding in rabbit plasma at 4 uM after 4 hrs by equilibrium dialysis method; type: ADME, cell-free, Oryctolagus cuniculus; conditions: read-out: PPB (converted)
Summary of the method: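 Plasma protein binding measured in rabbit and human plasma with compound at 4 μM over a 4 h period; result given as percent bound.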

HeLa [8] = test: Growth inhibition of human HeLa cells after 72 hrs by CCK8 assay; type: functional, cell-based
Summary of the method: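 Cells were seeded at 2000–3000 per well and grown 24 h in serum-containing medium. They were then exposed to serially diluted compound for 72 h at 37 °C, 5% CO2. CCK8 reagent was added for 1–4 h and absorbance read at 450 nm. Inhibition = (AC − AS)/(AC − Ab) × 100%. IC50 is the average of at least three independent determinations.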

SiHa = test: Induction of autophagy in human SiHa cells assessed as increase in LC3-2 puncta level after 48 hrs by immunofluorescence staining based microscopic analysis; type: functional, cell-based
Summary of the method: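 Cells seeded on glass coverslips in complete 1640 or DMEM and incubated with inhibitors at different concentrations for 48 h. Fixed in 4% paraformaldehyde, permeabilized with 0.15% Triton X-100, blocked in 4% BSA/PBS for 1 h at room temperature. Anti-LC3B (1:200) overnight, then FITC-conjugated secondary, DAPI nuclear stain. LC3B-II puncta viewed by fluorescence microscopy.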

[9] = Volume of distribution at steady state in Sprague-Dawley rat at 20 mg/kg, iv administered as single dose by HPLC analysis; type: ADME, organism-based; conditions: in vivo, read-out: Vdss
Summary of the method: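 Rats fasted overnight, then given a single 20 mg/kg dose either iv or po. Blood collected and centrifuged immediately to obtain plasma. Plasma drug levels measured by HPLC, and pharmacokinetic parameters derived from both routes.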

Mus musculus [10] = test: Down regulation of AKT phosphorylation at Ser473 residues in human T47D cells xenografted in BALB/c nude mouse administered via oral gavage after 3 weeks by hematoxylin and eosine staining based light microscopic assay; type: functional, cell-based
Summary of the method: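 Tumours from the oral 3-week T-47D xenograft study were formalin-fixed, paraffin-embedded and cut into 5 μm sections. Sections were deparaffinized, rehydrated and incubated overnight at 4 °C with phospho-specific primary antibody at 1:100. Biotin secondary was applied for 1 h at room temperature, then ABC-peroxidase/DAB with hematoxylin counterstain. Sections were viewed by light microscopy.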

Homo sapiens [11] = species on record: Homo sapiens; test: Inhibition of mTORC2 in human SiHa cells assessed as reduction in AKT phosphorylation at Ser473 residues at 0.25 to 0.5 uM by Western blot analysis; type: cell-based; summary of the method: as §3
HeLa [12] = test: Cell cycle arrest in human HeLa cells assessed as decrease in S-phase at 0.5 to 1 uM after 24 hrs by propidium iodide-staining based flow cytometric analysis; type: functional
Summary of the method: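 Cells were seeded at 5 × 10^5 cells/mL. At 24 h after plating they were treated with increasing concentrations for 24 h, washed in PBS, and fixed in ice-cold 70% ethanol for at least 24 h. They were stained with propidium iodide plus RNase A for 30 min at 37 °C and analysed by flow cytometry for phase distribution.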

ATR/ATRIP (Homo sapiens) = ATR/ATRIP (Homo sapiens) (UniProt Q13535+Q8WXE1); test: Inhibition of full length recombinant human ATR /ATRIP at 1 uM relative to control; type: protein-complex assay
Sequence of ATR/ATRIP (Homo sapiens) (Q13535 whole entry, looked up): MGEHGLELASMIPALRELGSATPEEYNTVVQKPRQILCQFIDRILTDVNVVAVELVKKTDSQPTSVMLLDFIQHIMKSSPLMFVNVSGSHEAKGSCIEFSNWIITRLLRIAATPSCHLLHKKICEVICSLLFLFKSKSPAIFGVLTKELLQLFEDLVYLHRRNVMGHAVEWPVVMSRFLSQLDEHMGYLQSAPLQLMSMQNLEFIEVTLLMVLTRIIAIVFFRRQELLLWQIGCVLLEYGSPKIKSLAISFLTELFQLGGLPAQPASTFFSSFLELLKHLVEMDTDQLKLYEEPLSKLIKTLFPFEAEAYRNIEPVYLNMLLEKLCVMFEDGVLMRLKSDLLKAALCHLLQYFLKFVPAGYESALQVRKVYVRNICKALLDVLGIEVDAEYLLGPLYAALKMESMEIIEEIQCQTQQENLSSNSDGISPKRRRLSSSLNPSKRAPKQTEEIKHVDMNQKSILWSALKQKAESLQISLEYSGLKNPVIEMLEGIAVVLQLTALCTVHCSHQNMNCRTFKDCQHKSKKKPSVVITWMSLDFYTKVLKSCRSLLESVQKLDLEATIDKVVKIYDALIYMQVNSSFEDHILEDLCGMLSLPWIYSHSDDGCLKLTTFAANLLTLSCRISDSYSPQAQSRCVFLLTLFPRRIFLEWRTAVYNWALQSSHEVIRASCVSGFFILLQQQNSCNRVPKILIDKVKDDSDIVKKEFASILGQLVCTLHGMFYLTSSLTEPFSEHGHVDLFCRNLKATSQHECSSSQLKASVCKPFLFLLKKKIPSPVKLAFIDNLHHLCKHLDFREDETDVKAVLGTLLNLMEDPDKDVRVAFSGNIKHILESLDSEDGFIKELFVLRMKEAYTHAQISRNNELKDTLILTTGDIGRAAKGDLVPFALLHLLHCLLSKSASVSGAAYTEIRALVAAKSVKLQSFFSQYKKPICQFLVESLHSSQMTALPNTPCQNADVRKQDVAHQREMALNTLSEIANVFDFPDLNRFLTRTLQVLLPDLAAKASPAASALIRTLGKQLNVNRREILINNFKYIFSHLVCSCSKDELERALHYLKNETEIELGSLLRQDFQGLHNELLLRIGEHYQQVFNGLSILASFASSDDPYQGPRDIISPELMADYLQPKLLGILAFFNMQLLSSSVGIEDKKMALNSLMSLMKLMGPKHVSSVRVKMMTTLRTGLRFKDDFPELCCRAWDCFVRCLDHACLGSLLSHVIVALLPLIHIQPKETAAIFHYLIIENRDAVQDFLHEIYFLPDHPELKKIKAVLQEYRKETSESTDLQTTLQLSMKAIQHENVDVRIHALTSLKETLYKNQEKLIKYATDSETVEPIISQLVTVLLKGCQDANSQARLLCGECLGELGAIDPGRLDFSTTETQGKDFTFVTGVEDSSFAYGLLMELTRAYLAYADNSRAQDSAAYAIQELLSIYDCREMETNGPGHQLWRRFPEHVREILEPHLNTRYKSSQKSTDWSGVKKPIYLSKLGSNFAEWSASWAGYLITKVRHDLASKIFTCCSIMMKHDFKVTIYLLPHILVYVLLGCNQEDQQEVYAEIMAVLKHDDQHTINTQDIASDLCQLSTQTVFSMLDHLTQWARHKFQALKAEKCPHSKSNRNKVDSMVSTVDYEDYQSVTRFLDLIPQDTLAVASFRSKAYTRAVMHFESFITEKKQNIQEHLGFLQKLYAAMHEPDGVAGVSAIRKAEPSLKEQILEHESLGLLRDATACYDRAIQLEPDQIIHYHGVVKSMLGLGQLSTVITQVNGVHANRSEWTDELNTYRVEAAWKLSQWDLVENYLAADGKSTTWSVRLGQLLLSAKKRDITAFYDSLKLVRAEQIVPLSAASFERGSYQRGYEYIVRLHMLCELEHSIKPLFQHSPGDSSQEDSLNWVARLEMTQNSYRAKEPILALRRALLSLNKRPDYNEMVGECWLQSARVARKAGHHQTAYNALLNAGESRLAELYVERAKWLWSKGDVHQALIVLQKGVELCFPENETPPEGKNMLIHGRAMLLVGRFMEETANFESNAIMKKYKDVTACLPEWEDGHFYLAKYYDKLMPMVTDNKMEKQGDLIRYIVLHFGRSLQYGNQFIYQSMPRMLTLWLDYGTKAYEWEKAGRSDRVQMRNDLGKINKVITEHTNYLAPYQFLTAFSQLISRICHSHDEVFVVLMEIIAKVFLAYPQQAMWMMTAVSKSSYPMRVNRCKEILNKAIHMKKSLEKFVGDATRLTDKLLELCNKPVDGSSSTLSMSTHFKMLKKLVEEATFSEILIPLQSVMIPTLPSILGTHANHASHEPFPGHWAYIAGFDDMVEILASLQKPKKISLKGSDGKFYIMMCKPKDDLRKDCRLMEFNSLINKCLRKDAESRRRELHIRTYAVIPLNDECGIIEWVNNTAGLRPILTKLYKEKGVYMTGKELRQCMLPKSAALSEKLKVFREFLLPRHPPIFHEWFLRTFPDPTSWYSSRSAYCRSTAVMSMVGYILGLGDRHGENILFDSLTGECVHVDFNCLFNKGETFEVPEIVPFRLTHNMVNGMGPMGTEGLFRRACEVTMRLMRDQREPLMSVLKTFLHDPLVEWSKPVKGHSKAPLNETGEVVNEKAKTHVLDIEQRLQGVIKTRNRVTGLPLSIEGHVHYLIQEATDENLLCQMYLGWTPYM
Sequence of ATR/ATRIP (Homo sapiens) (Q8WXE1 whole entry, looked up): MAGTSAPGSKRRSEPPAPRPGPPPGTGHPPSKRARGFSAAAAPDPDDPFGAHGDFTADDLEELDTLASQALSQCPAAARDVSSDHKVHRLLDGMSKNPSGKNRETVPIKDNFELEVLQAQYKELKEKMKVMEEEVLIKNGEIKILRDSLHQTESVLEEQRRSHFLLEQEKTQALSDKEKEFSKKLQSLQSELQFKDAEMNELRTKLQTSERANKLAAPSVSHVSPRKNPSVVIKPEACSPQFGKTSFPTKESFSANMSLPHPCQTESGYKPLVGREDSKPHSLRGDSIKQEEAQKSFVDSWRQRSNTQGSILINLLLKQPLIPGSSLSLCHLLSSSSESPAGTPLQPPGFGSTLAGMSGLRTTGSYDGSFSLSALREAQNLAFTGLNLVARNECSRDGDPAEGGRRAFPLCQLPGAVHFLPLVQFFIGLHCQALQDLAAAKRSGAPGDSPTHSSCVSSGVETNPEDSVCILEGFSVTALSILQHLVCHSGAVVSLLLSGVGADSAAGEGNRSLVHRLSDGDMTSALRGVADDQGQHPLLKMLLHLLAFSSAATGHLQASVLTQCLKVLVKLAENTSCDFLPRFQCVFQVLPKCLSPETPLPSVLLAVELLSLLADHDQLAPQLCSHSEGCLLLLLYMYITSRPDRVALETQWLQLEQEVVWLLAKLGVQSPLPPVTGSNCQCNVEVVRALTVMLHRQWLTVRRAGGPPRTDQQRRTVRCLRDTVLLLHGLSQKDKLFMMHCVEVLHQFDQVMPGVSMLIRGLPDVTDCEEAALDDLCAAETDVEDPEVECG
Summary of the method: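 Eurofins KinaseProfiler panel with compound at a single 1 μM concentration. ATP at the Km of each kinase. Result is % inhibition, mean of two independent experiments.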

Mus musculus [13] = test: Toxicity in BALB/c nude mouse xenografted with human T47D cells assessed as decrease in body weight at 15 to 60 mg/kg, po administered via gavage for 3 weeks measured during compound dosing; type: organism-based; conditions: in vivo, 504 h
Summary of the method: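 BALB/c nude mice, 6−8 weeks old, injected subcutaneously with 100 μL T-47D cells at 2 × 10^7 per mL in serum-free medium. At 100−120 mm3, randomized to 5 groups of 5: 15, 30 or 60 mg/kg/d, rapamycin 60 mg/kg/d, or vehicle. Dosed daily by intragastric route in DMSO for 3 weeks. Side effects checked daily; body weight every other day.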

HeLa [14] = test: Induction of autophagy in human HeLa cells assessed as increase in LC3-2 puncta level after 48 hrs by immunofluorescence staining based microscopic analysis; type: functional, cell-based
Summary of the method: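 Cells were grown on glass coverslips and exposed to inhibitor for 48 h. They were fixed in 4% paraformaldehyde, permeabilized with 0.15% Triton X-100 and blocked in 4% BSA/PBS for 1 h. Anti-LC3B was applied overnight at 1:200, followed by FITC secondary and DAPI nuclear stain. LC3B-II puncta were counted by fluorescence microscopy.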

[15] = molecular target: Serine/threonine-protein kinase mTOR (Homo sapiens, UniProt P42345); test: Inhibition of N-terminal FLAG-tagged recombinant human mTOR (1362 to end residues)

For `N#CCN1CCC(n2c(=O)cnc3cnc4ccc(-c5ccc(N)nc5)cc4c32)CC1`, the inhibition (Homo sapiens [1]) was “Active”, the inhibition in vivo at 15 mg/kg (T47D) was 63.2% and the AUC(0-inf) [2] was 6560 ng·h/mL. For the same compound, the clearance [3] was 25.5 mL/min/kg, the inhibition (Homo sapiens [4]) was “Active” and the inhibition (Homo sapiens [5]) was “Active”. For the same compound, the inhibition (Homo sapiens [6]) was “Active”, the fraction unbound at 4 h, 4 µM [7] was 0.399 and the IC50 (HeLa [8]) was 441 nM. The Activity (SiHa) was “Dose-dependent effect”, the Vd [9] was 16.7 L/kg and the Activity (Mus musculus [10]) was “Dose-dependent effect”. The inhibition (Homo sapiens [11]) was “Active”, the Activity (HeLa [12]) was “Active” and the inhibition (ATR/ATRIP (Homo sapiens)) was 24%. For the same compound, the Activity (Mus musculus [13]) was “Non-Toxic”, the Activity (HeLa [14]) was “Dose-dependent effect” and the IC50 [15] was 7 nM.
